pIC50: −log10 of the molar value. In brackets after ≈: the same amount, converted by molar mass.
System: Mycobacterium tuberculosis
Assay: Antimycobacterial activity against Mycobacterium tuberculosis 331/88 after 14 days by micromethod
Assay type: functional
Conditions: 331/88, 336 h
Summary of the method: (§1)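 Inocula: M. tuberculosis My 331/88 at 10^-3 dilution, M. avium My 330/88 at 10^-5, M. kansasii My 235/80 and clinical isolate 6509/96 at 10^-4. Compounds added in DMSO at 1000 down to 0.5 (twofold series). Read at 14 and 21 days, plus 7 days for M. kansasii. MIC taken as lowest concentration inhibiting growth.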
In the case of `COc1cc(Cl)ccc1C(=O)Nc1ccc(C(F)(F)F)cc1O`, the MIC was 250 µM (≈ 86.4 µg/mL).
`COc1ccc(Cl)cc1-c1nc2ccc(C(F)(F)F)cc2o1` showed an MIC of 62.5 µM (≈ 20.5 µg/mL).
For `COc1ccc(Cl)cc1C(=O)Nc1cc(Cl)ccc1O`, the MIC was 16 µM (≈ 4.99 µg/mL).
For `COc1ccc(Cl)cc1-c1nc2ccc(Br)cc2o1`, the MIC was 125 µM (≈ 42.3 µg/mL).
`COc1cc(Cl)ccc1-c1nc2cc(Cl)c(Cl)cc2o1` gave an MIC of 250 µM (≈ 82.1 µg/mL).

System: Mycobacterium tuberculosis
Assay: Antimycobacterial activity against Mycobacterium tuberculosis 331/88 after 21 days by micromethod
Assay type: functional
Conditions: 331/88, 504 h
Summary of the method: as §1
Compound `COc1cc(Cl)ccc1C(=O)Nc1ccc(C(F)(F)F)cc1O` has an MIC of 250 µM (≈ 86.4 µg/mL).
With `COc1ccc(Cl)cc1-c1nc2ccc(C(F)(F)F)cc2o1` the MIC was 62.5 µM (≈ 20.5 µg/mL).
`COc1ccc(Cl)cc1C(=O)Nc1cc(Cl)ccc1O` gave an MIC of 32 µM (≈ 9.99 µg/mL).
Compound `COc1ccc(Cl)cc1-c1nc2ccc(Br)cc2o1` has an MIC of 125 µM (≈ 42.3 µg/mL).
`COc1cc(Cl)ccc1-c1nc2cc(Cl)c(Cl)cc2o1` gave an MIC of 250 µM (≈ 82.1 µg/mL).

System: Mycobacterium avium
Assay: Antimycobacterial activity against isoniazid resistance Mycobacterium avium 330/88 after 14 days by micromethod
Assay type: functional
Conditions: 330/88, 336 h
Summary of the method: as §1
`COc1cc(Cl)ccc1C(=O)Nc1ccc(C(F)(F)F)cc1O` gave an MIC of 62.5 µM (≈ 21.6 µg/mL).
Work on `COc1ccc(Cl)cc1-c1nc2ccc(C(F)(F)F)cc2o1` yielded an MIC of 250 µM (≈ 81.9 µg/mL).
For `COc1ccc(Cl)cc1C(=O)Nc1cc(Cl)ccc1O`, the MIC was 125 µM (≈ 39 µg/mL).
`COc1ccc(Cl)cc1-c1nc2ccc(Br)cc2o1` gave an MIC of 125 µM (≈ 42.3 µg/mL).
`COc1cc(Cl)ccc1-c1nc2cc(Cl)c(Cl)cc2o1` gave an MIC of 250 µM (≈ 82.1 µg/mL).

System: Mycobacterium avium
Assay: Antimycobacterial activity against isoniazid resistance Mycobacterium avium 330/88 after 21 days by micromethod
Assay type: functional
Conditions: 330/88, 504 h
Summary of the method: as §1
`COc1cc(Cl)ccc1C(=O)Nc1ccc(C(F)(F)F)cc1O` showed an MIC of 62.5 µM (≈ 21.6 µg/mL).
`COc1ccc(Cl)cc1-c1nc2ccc(C(F)(F)F)cc2o1` gave an MIC of 250 µM (≈ 81.9 µg/mL).
With `COc1ccc(Cl)cc1C(=O)Nc1cc(Cl)ccc1O` the MIC was 125 µM (≈ 39 µg/mL).
In the case of `COc1ccc(Cl)cc1-c1nc2ccc(Br)cc2o1`, the MIC was 125 µM (≈ 42.3 µg/mL).
Work on `COc1cc(Cl)ccc1-c1nc2cc(Cl)c(Cl)cc2o1` yielded an MIC of 500 µM (≈ 164 µg/mL).

System: Mycobacterium kansasii
Assay: Antimycobacterial activity against Mycobacterium kansasii 6509/96 clinical isolate after 7 days by micromethod
Assay type: functional
Conditions: 6509/96, 168 h
Summary of the method: as §1
With `COc1cc(Cl)ccc1C(=O)Nc1ccc(C(F)(F)F)cc1O` the MIC was 250 µM (≈ 86.4 µg/mL).
With `COc1ccc(Cl)cc1-c1nc2ccc(C(F)(F)F)cc2o1` the MIC was 62.5 µM (≈ 20.5 µg/mL).
`COc1ccc(Cl)cc1C(=O)Nc1cc(Cl)ccc1O` gave an MIC of 8 µM (≈ 2.5 µg/mL).
`COc1ccc(Cl)cc1-c1nc2ccc(Br)cc2o1` showed an MIC of 125 µM (≈ 42.3 µg/mL).
With `COc1cc(Cl)ccc1-c1nc2cc(Cl)c(Cl)cc2o1` the MIC was 250 µM (≈ 82.1 µg/mL).

System: Mycobacterium kansasii
Assay: Antimycobacterial activity against isoniazid resistance Mycobacterium kansasii 225/80 after 7 days by micromethod
Assay type: functional
Conditions: 225/80, 168 h
With `COc1ccc(Cl)cc1-c1nc2ccc(C(F)(F)F)cc2o1` the MIC was 250 µM (≈ 81.9 µg/mL).
`COc1ccc(Cl)cc1C(=O)Nc1cc(Cl)ccc1O` showed an MIC of 4 µM (≈ 1.25 µg/mL).
`COc1ccc(Cl)cc1-c1nc2ccc(Br)cc2o1` gave an MIC of 125 µM (≈ 42.3 µg/mL).
Compound `COc1cc(Cl)ccc1-c1nc2cc(Cl)c(Cl)cc2o1` has an MIC of 250 µM (≈ 82.1 µg/mL).

System: Mycobacterium kansasii
Assay: Antimycobacterial activity against isoniazid resistance Mycobacterium kansasii 225/80 after 14 days by micromethod
Assay type: functional
Conditions: 225/80, 336 h
Compound `COc1cc(Cl)ccc1C(=O)Nc1ccc(C(F)(F)F)cc1O` has an MIC of 250 µM (≈ 86.4 µg/mL).
With `COc1ccc(Cl)cc1-c1nc2ccc(C(F)(F)F)cc2o1` the MIC was 250 µM (≈ 81.9 µg/mL).
With `COc1ccc(Cl)cc1C(=O)Nc1cc(Cl)ccc1O` the MIC was 16 µM (≈ 4.99 µg/mL).
`COc1ccc(Cl)cc1-c1nc2ccc(Br)cc2o1` gave an MIC of 125 µM (≈ 42.3 µg/mL).
`COc1cc(Cl)ccc1-c1nc2cc(Cl)c(Cl)cc2o1` showed an MIC of 250 µM (≈ 82.1 µg/mL).

System: Mycobacterium kansasii
Assay: Antimycobacterial activity against isoniazid resistance Mycobacterium kansasii 225/80 after 21 days by micromethod
Assay type: functional
Conditions: 225/80, 504 h
Work on `COc1cc(Cl)ccc1C(=O)Nc1ccc(C(F)(F)F)cc1O` yielded an MIC of 250 µM (≈ 86.4 µg/mL).
`COc1ccc(Cl)cc1-c1nc2ccc(C(F)(F)F)cc2o1` showed an MIC of 250 µM (≈ 81.9 µg/mL).
With `COc1ccc(Cl)cc1C(=O)Nc1cc(Cl)ccc1O` the MIC was 16 µM (≈ 4.99 µg/mL).
Compound `COc1ccc(Cl)cc1-c1nc2ccc(Br)cc2o1` has an MIC of 125 µM (≈ 42.3 µg/mL).
`COc1cc(Cl)ccc1-c1nc2cc(Cl)c(Cl)cc2o1` showed an MIC of 250 µM (≈ 82.1 µg/mL).

System: Mycobacterium kansasii
Assay: Antimycobacterial activity against Mycobacterium kansasii 6509/96 clinical isolate after 14 days by micromethod
Assay type: functional
Conditions: 6509/96, 336 h
Summary of the method: as §1
For `COc1cc(Cl)ccc1C(=O)Nc1ccc(C(F)(F)F)cc1O`, the MIC was 250 µM (≈ 86.4 µg/mL).
Work on `COc1ccc(Cl)cc1-c1nc2ccc(C(F)(F)F)cc2o1` yielded an MIC of 62.5 µM (≈ 20.5 µg/mL).
With `COc1ccc(Cl)cc1C(=O)Nc1cc(Cl)ccc1O` the MIC was 16 µM (≈ 4.99 µg/mL).
`COc1ccc(Cl)cc1-c1nc2ccc(Br)cc2o1` showed an MIC of 125 µM (≈ 42.3 µg/mL).
With `COc1cc(Cl)ccc1-c1nc2cc(Cl)c(Cl)cc2o1` the MIC was 250 µM (≈ 82.1 µg/mL).

System: Mycobacterium kansasii
Assay: Antimycobacterial activity against Mycobacterium kansasii 6509/96 clinical isolate after 21 days by micromethod
Assay type: functional
Conditions: 6509/96, 504 h
Summary of the method: as §1
`COc1cc(Cl)ccc1C(=O)Nc1ccc(C(F)(F)F)cc1O` gave an MIC of 250 µM (≈ 86.4 µg/mL).
In the case of `COc1ccc(Cl)cc1-c1nc2ccc(C(F)(F)F)cc2o1`, the MIC was 62.5 µM (≈ 20.5 µg/mL).
In the case of `COc1ccc(Cl)cc1C(=O)Nc1cc(Cl)ccc1O`, the MIC was 16 µM (≈ 4.99 µg/mL).
Compound `COc1ccc(Cl)cc1-c1nc2ccc(Br)cc2o1` has an MIC of 125 µM (≈ 42.3 µg/mL).
`COc1cc(Cl)ccc1-c1nc2cc(Cl)c(Cl)cc2o1` showed an MIC of 250 µM (≈ 82.1 µg/mL).

Target: T1, Isocitrate lyase (Mycobacterium tuberculosis) (UniProt P9WKK7)
T1 sequence (whole entry): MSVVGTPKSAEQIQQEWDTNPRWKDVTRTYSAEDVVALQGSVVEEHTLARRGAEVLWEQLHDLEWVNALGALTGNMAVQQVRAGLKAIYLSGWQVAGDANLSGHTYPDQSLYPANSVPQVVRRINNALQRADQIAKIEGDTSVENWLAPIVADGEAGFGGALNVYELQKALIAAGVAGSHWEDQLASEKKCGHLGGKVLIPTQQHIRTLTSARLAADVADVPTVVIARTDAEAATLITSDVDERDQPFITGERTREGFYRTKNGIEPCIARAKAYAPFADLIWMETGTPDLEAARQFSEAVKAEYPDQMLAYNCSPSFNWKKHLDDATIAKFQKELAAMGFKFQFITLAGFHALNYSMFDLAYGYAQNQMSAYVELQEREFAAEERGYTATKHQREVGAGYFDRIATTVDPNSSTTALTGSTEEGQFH
Assay: Inhibition of Mycobacterium tuberculosis H37Rv isocitrate lyase expressed in Escherichia coli HB101 at 10 umol/L
Conditions: not given
Summary of the method: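 Isocitrate lyase assayed per Dixon–Kornberg in 96-well format. Buffer: 50 mmol/L KH2PO4, 4 mmol/L MgCl2, 4 mmol/L phenylhydrazine, 12 mmol/L cysteine, pH 7.0. Glyoxylate phenylhydrazone read at 324 nm. Compounds added in DMSO, with DMSO-alone inhibition subtracted.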
With `COc1cc(Cl)ccc1C(=O)Nc1ccc(C(F)(F)F)cc1O` the inhibition was 7%.
`COc1ccc(Cl)cc1-c1nc2ccc(C(F)(F)F)cc2o1` gave an inhibition of 0%.
With `COc1ccc(Cl)cc1C(=O)Nc1cc(Cl)ccc1O` the inhibition was 0%.
For `COc1ccc(Cl)cc1-c1nc2ccc(Br)cc2o1`, the inhibition was 0%.
Work on `COc1cc(Cl)ccc1-c1nc2cc(Cl)c(Cl)cc2o1` yielded an inhibition of 0%.

System: HepG2
Assay: Cytotoxicity against human HepG2 cells after 24 hrs by CellTiter-96 cell viability assay
Assay type: functional, cell-based
Conditions: HepG2, 24 h
Summary of the method: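 Hep G2 human hepatic cells (passage 12), 10,000 per well, grown 24 h at 37 °C, 5% CO2 in MEM with 1% glutamine, 10% FBS and 1% nonessential amino acids. Compounds in DMSO at eight increasing concentrations, quadruplicate, 24 h at 37 °C. Kit reagent added, 1.5 h at 37 °C, absorbance 490 nm. IC50 is the concentration reducing viability to 50% of control.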
`COc1cc(Cl)ccc1C(=O)Nc1ccc(C(F)(F)F)cc1O` gave a pIC50 of 5.41.

System: not listed separately
Assay: Selectivity index, ratio of IC50 for human HepG2 cells to MIC for Mycobacterium tuberculosis 331/88 after 14 days
Assay type: functional
Conditions: not given
Summary of the method: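 Cytotoxicity in Hep G2 cells (passage 12), 10,000 cells/well, in MEM with 10% FBS, 1% glutamine and 1% nonessential amino acids. Cells preincubated 24 h, 37 °C, 5% CO2. Compounds in DMSO at eight concentrations in quadruplicate, 24 h. MTS-type reagent added for 1.5 h, A490 read, IC50 taken at 50% viability. SI = this IC50 over the 14-day M. tuberculosis MIC.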
With `COc1cc(Cl)ccc1C(=O)Nc1ccc(C(F)(F)F)cc1O` the “Selectivity Index” value was 0.02.

Source: ChEMBL document CHEMBL2086304, “Synthesis and in vitro antimycobacterial and isocitrate lyase inhibition properties of novel 2-methoxy-2'-hydroxybenzanilides, their thioxo analogues and benzoxazoles” (Eur J Med Chem, 2012)
